Measured values pooled from the literature.
Protocols differ between the studies behind these lines.
Target: Death-associated protein kinase 1 (DAPK1, Homo sapiens, UniProt P53355)

SMILES	test	conditions	quantity	result
FC(F)(F)Oc1cccc(-c2cnc3ccc(-c4ccncc4)nn23)c1	enzyme activity, inhibitor, radiometric	5 µM	activity vs control	91%
CCOC(=O)c1cc2cc(-c3cc(C(=O)NCc4ccc(C(=O)O)cc4)nn3C)ccc2[nH]1	cell-free assay, competition with immobilised ligand	0.1 µM	remaining binding	84%
COc1cc(/C=C/C(=O)CC(=O)/C=C/c2ccc(O)c(OC)c2)ccc1O	enzyme activity, inhibitor	1 µM	activity vs control	93%
Oc1cccc(-c2nc(N3CCOCC3)c3oc4ncccc4c3n2)c1	enzyme activity, inhibitor	10 µM	remaining activity	30%
O=C(Nc1cnc(Oc2ccc(F)cc2)nc1)N1CCc2ncccc2[C@@H]1c1ccc(F)cc1	cell-free assay, competition with immobilised ligand	1 µM	remaining binding	78%
COc1cc(Nc2cnc(C#N)c(O[C@H](C)CN(C)C)n2)ncc1-c1cnn(C)c1	enzyme activity, inhibitor, radiometric	1 µM	remaining activity	95%
Cc1ccc(Nc2nccc(N(C)c3ccc4c(C)n(C)nc4c3)n2)cc1S(N)(=O)=O	enzyme activity, inhibitor	10 µM	inhibition	12%
CC/C(=N\NC(=O)NCc1cccc(O)c1)c1ccc(O)c(C)c1O	enzyme activity, inhibitor	0.1 µM	inhibition	-1.6%
CS(=O)(=O)NCC[C@H](NC(=O)c1cncc2c1cnn2-c1ccc(F)cc1)c1ccnc(S(C)(=O)=O)c1	cell-free assay, competition with immobilised ligand	1 µM	remaining binding	100%
CCN(CC)CCNC(=O)c1c(C)[nH]c(/C=C2\C(=O)Nc3ccc(F)cc32)c1C	cell-free assay	0.5 µM	remaining signal	66.9%
Cc1nc(N2CC[C@@H](O)C2)ncc1-c1cc(C(F)(F)F)cc2[nH]ncc12	binding, competition with immobilised ligand	1 µM	remaining binding	89%
Cc1ccc(NC(=O)c2ccc(CN3CCN(C)CC3)cc2)cc1Nc1nc(-c2cccnc2)cs1	cell-free assay	0.5 µM	remaining signal	97.5%
CNC(=O)c1cc(Oc2ccc(NC(=O)Nc3ccc(Cl)c(C(F)(F)F)c3)cc2)ccn1	enzyme activity, inhibitor	10 µM	inhibition	12%
FC(F)c1nc2ccccc2n1-c1nc(N2CCOCC2)nc(N2CCOCC2)n1	enzyme activity, inhibitor	10 µM	remaining activity	75%
Nc1ncnc2occ(-c3ccc(NC(=O)Nc4cc(C(F)(F)F)ccc4F)cc3)c12	cell-free assay, inhibitor	20 µM	remaining signal	29%
CN(C)c1ncnc(-c2ccc3nc(Nc4cc(CN5CCN(C(=O)CC(F)(F)F)CC5)ccn4)[nH]c3c2)c1Cl	cell-free assay, competition with immobilised ligand	1 µM	remaining binding	100%
O=C1Nc2ccc(Cl)cc2C1=Cc1cc(Cl)c(O)c(Cl)c1	cell-free assay	0.5 µM	remaining signal	90%
O=C(Nc1cccnn1)N1CC(C/C=C/c2cncc(Oc3ccc(C(F)(F)F)cn3)n2)C1	cell-free assay, competition with immobilised ligand	1 µM	remaining binding	98%
CC(C)(C)c1nc2c(s1)c1nc(N)ncc1c1ccc(NS(=O)(=O)c3c(F)cccc3F)c(F)c12	enzyme activity, inhibitor, radiometric	1 µM	remaining activity	79%
N#Cc1ccc(Nc2ccc3[nH]c(=O)[nH]c3c2)c(Cl)c1	cell-free assay, competition with immobilised ligand	1 µM	remaining binding	100%
CN(C)C1CCN(CC#Cc2nn(C3CCCC3)c3nc(NCc4ccccc4)ncc23)C1 (centres unmarked)	enzyme activity, inhibitor, FRET	1 µM	inhibition	-2%
CS(=O)(=O)CCNCc1ccc(-c2ccc3ncnc(Nc4ccc(OCc5cccc(F)c5)c(Cl)c4)c3c2)o1	cell-free assay	0.5 µM	remaining signal	107%
CCCCN(CCCC)C(=O)CN1C[C@@H](c2cc(OC)c3c(c2)OCO3)[C@H](C(=O)O)[C@H]1CC(C)(C)CCC	cell-free assay, competition with immobilised ligand	1 µM	remaining binding	82.8%
Cc1sc(C(=O)NC2COC2)cc1-n1cc(NC(=O)Nc2c(F)cccc2Cl)cn1	enzyme activity, inhibitor	10 µM	remaining activity	104%
Cc1cc(NC(=O)c2cccc3cc(-c4cccc5[nH]nc(N)c45)ccc23)ccc1F	enzyme activity, inhibitor	0.1 µM	activity vs control	88%
CC(C)(O)[C@H]1CC[C@H](Nc2ccc3ncc(-c4cccc(C(F)(F)F)c4)n3n2)CC1	enzyme activity, inhibitor	1 µM	remaining activity	110%
